Columns and labels:
[1] = Dissociation constant, pKa2 of the compound by potentiometric titration assay; format: physicochemical
[2] = AUC (0 to 24 hrs) in Wistar rat at 3 mg/kg, po by LC-MS/MS analysis; format: ADME, organism-based; set-up: dose 3 mg/kg, time < 24 hr, route oral; settings: in vivo
Outline: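 Fasted male Wistar rats; compound in water for injection, given i.v. (2 mL/kg) or p.o. (10 mL/kg). Plasma exposure measured as AUC0-24hr.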

[3] = Volume of distribution at steady state in Wistar rat at 3 mg/kg, po or 1 mg/kg, iv by LC-MS/MS analysis; format: ADME, organism-based; settings: Wistar, in vivo, read-out: Vdss
Outline: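 Fasted male Wistar rats were dosed orally and intravenously, with water for injection as the vehicle for both routes, at dosing volumes of 10 mL/kg p.o. and 2 mL/kg i.v.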

[4] = AUCt in Beagle dog at 3 mg/kg, po by LC-MS/MS analysis; format: ADME, organism-based, Canis lupus familiaris; settings: in vivo
[5] = Oral bioavailability in Beagle dog at 3 mg/kg by LC-MS/MS analysis; format: ADME, organism-based, Canis lupus familiaris; settings: in vivo
[6] = Metabolic stability in rat hepatocytes after 30 mins by LC-MS/MS analysis; format: ADME, cell-based, Hepatocyte; settings: read-out: Stability
[7] = Metabolic stability in dog hepatocytes after 30 mins by LC-MS/MS analysis; format: ADME, cell-based, Canis lupus familiaris, Hepatocyte; settings: read-out: Stability
Cytochrome P450 2B6 = target: T1, Cytochrome P450 2B6 (Homo sapiens, UniProt P20813); assay: Inhibition of CYP2B6 (unknown origin); format: ADME
T1 sequence (P20813 whole entry): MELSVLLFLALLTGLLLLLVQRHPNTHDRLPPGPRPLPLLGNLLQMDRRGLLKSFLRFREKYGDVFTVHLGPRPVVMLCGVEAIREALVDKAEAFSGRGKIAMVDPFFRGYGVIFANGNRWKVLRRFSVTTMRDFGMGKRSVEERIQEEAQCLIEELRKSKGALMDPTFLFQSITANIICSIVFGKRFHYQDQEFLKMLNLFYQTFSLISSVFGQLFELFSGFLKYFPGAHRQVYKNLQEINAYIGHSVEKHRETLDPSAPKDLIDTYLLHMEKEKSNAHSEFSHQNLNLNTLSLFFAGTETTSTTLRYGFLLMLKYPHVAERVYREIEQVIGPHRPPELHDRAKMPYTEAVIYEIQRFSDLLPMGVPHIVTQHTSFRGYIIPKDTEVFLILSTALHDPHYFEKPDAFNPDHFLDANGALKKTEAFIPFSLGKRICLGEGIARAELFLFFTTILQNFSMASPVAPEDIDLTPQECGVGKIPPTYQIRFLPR

Cytochrome P450 2C19 = Cytochrome P450 2C19 (Homo sapiens, UniProt P33261); assay: Inhibition of CYP2C19 (unknown origin); format: ADME
Cytochrome P450 2C19, sequence (P33261 whole entry): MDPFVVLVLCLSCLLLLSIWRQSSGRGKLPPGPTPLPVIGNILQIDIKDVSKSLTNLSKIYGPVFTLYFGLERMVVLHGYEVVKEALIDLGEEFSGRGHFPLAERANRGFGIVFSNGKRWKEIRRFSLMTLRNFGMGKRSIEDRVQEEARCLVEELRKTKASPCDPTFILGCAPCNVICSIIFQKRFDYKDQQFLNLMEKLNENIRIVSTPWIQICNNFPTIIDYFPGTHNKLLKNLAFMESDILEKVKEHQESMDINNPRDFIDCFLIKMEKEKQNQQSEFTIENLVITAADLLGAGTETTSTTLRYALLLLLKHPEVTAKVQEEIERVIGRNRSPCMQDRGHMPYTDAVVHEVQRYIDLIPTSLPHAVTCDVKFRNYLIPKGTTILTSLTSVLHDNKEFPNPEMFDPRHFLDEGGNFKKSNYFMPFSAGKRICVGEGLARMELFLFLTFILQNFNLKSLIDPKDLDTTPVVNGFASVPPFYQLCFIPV

Rattus norvegicus = assay: Effect on striatal dopamine levels in Wistar rat at 100 mg/kg, po by microdialysis; format: ADME, organism-based; settings: in vivo
[8] = Toxicity in dog assessed as effect on body weight at 10 to 25 mg/kg, po; format: organism-based, Canis lupus familiaris; settings: in vivo
Outline: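 Male dogs received oral doses of 10, 18 and 25 mg/kg. Body weight, body temperature, blood pressure, heart rate and ECG were monitored.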

[9] = Mutagenicity in Salmonella typhimurium TA1537 in absence of metabolic activation by Ames test; format: toxicity; settings: salmonella enterica subsp. enterica serovar typhimurium
[10] = Mutagenicity in Salmonella typhimurium TA98 in absence of metabolic activation by Ames test; format: toxicity; settings: salmonella enterica subsp. enterica serovar typhimurium
[11] = Mutagenicity in Salmonella typhimurium TA1535 in presence of metabolic activation by Ames test; format: toxicity; settings: salmonella enterica subsp. enterica serovar typhimurium

For `Cl.Cl.O=C(CN1CCOCC1)Nc1ccc(OC2CCN(C3CCC3)CC2)cc1`, the pKa [1] was 4.9, the AUC(0-t) at 24 h [2] was 626 ng·h/mL and the Vd [3] was 5 L/kg. For the same compound, the AUC(0-t) [4] was 1120 ng·h/mL, the bioavailability [5] was 83% and the remaining at 0.5 h [6] was 37%. The remaining at 0.5 h [7] was 33%, the IC50 (Cytochrome P450 2B6) was greater than 45 µM and the IC50 (Cytochrome P450 2C19) was greater than 45 µM. For the same compound, the Activity (Rattus norvegicus) was “Non-Toxic”, the Activity [8] was “Non-Toxic” and the Activity [9] was “Non-Toxic”. The Activity [10] was “Non-Toxic” and the Activity [11] was “Non-Toxic”.

Reference: ChEMBL document CHEMBL4368912, “Discovery and Development of N-[4-(1-Cyclobutylpiperidin-4-yloxy)phenyl]-2-(morpholin-4-yl)acetamide Dihydrochloride (SUVN-G3031): A Novel, Potent, Selective, and Orally Active Histamine H3 Receptor Inverse Agonist with Robust Wake-Promoting Activity” (J Med Chem, 2019)
